Active and inactive are the calls of the source. The rule behind the calls is not given here.
Legend:
A549 = experiment: Cytotoxicity against human A549 cells assessed as reduction in cell viability by SRB assay; type: functional, cell-based
How it was run: (§1)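 Cells seeded in 96-well plates and exposed to compounds for the stated times. Zero-day controls were incubated 30 min. Cells were fixed and stained with 0.4% SRB in 1% acetic acid, and bound dye was dissolved in 10 mM Tris (pH 10.0). A515 was read, and IC50 was calculated by non-linear regression.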

HCT-116 = experiment: Cytotoxicity against human HCT-116 cells assessed as reduction in cell viability by SRB assay; type: functional, cell-based; how it was run: as §1
MDA-MB-231 [1] = experiment: Cytotoxicity against human MDA-MB-231 cells assessed as reduction in cell viability by SRB assay; type: functional, cell-based; how it was run: as §1
SK-HEP1 = experiment: Cytotoxicity against human SK-HEP1 cells assessed as reduction in cell viability by SRB assay; type: functional, cell-based; how it was run: as §1
SNU-638 = experiment: Cytotoxicity against human SNU-638 cells assessed as reduction in cell viability by SRB assay; type: functional, cell-based; how it was run: as §1
[2] = target: Histone-lysine N-methyltransferase, H3 lysine-79 specific (Homo sapiens) (UniProt Q8TEK3); experiment: Inhibition of DOT1L in human MDA-MB-231 cells assessed as down regulation of H3K79me2 expression at 200 nM by Western blot analysis; type: cell-based
Sequence of Histone-lysine N-methyltransferase, H3 lysine-79 specific (Homo sapiens) (Q8TEK3 whole entry, looked up, the tested form may be a part): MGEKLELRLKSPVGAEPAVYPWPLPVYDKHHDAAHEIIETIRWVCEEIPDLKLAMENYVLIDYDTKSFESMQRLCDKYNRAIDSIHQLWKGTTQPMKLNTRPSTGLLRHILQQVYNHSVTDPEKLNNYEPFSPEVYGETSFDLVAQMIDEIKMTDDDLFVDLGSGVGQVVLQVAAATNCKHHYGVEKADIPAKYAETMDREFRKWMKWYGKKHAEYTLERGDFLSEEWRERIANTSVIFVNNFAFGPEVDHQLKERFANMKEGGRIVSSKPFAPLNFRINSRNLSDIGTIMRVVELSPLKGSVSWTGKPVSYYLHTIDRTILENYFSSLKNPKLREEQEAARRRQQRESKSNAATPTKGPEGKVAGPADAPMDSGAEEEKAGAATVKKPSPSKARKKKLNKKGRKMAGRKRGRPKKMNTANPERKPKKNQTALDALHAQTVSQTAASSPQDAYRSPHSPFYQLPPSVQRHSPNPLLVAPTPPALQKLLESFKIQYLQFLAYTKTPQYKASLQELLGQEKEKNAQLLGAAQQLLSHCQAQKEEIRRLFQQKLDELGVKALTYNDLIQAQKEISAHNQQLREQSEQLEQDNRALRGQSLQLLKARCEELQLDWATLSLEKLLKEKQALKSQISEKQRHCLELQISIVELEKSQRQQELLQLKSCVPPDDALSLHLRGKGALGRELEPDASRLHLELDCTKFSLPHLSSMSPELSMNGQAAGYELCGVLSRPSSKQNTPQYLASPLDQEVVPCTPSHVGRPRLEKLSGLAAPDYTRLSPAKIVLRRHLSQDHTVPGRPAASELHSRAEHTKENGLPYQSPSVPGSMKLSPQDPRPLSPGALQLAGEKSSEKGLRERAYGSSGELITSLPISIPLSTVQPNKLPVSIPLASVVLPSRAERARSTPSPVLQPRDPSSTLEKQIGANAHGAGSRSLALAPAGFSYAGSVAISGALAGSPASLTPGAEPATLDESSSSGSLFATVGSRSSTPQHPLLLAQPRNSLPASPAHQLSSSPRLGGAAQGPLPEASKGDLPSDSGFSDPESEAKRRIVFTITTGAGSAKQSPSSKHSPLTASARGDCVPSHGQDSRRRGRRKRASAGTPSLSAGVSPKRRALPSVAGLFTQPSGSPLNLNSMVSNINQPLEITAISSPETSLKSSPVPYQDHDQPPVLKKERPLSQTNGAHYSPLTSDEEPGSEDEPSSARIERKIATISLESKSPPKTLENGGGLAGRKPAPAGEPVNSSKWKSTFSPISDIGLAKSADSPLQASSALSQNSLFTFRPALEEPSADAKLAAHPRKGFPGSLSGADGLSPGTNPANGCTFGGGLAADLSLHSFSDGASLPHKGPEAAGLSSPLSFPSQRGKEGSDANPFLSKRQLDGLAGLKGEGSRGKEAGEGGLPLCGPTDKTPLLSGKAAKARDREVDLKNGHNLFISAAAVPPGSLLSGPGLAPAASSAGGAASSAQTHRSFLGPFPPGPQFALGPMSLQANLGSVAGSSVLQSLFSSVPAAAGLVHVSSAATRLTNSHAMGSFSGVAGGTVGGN
How it was run: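 MDA-MB-231 lysates were made in 2× SDS sample buffer with vanadate and fluoride. 5-20 μg protein was run on 8–15% SDS-PAGE and blotted to PVDF. Membranes were blocked in 5% BSA, probed for H3K79me2 with total histone H3, and detected by ECL. Mean ± SD (n = 3), representative of three separate experiments.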

[3] = target: Histone-lysine N-methyltransferase, H3 lysine-79 specific (Homo sapiens) (UniProt Q8TEK3); experiment: Inhibition of human N-terminal GST-tagged DOT1L (2 to 416 residues) expressed in Escherichia coli at 200 nM using DOT1L substrate measured after 2 hrs in presence of SAM by ELISA
How it was run: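 Cell-free DOT1L enzyme activity assay using 500 ng DOT1L per well. Compound was incubated 2 h before read-out. EPZ-5676 (100 nM) was the positive control. Mean ± SD (n = 3), representative of three separate experiments.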

[4] = target: Histone-lysine N-methyltransferase, H3 lysine-79 specific (Homo sapiens) (UniProt Q8TEK3); experiment: Inhibition of DOT1L in human MDA-MB-231 cells assessed as effect on H3K4 methylation at 200 nM by Western blot analysis; type: cell-based
How it was run: (§2)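 MDA-MB-231 cell lysates in 2× SDS buffer, protein by BCA; 5–20 μg on 8–15% SDS-PAGE, transferred to PVDF, BSA-blocked and probed with antibodies to H3K4me2, H3K27me2, H3K36me2, H3K79me2 and total histone H3; ECL detection. Mean ± SD (n = 3), three separate experiments.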

[5] = target: Histone-lysine N-methyltransferase, H3 lysine-79 specific (Homo sapiens) (UniProt Q8TEK3); experiment: Inhibition of DOT1L in human MDA-MB-231 cells assessed as effect on H3K27 methylation at 200 nM by Western blot analysis; type: cell-based; how it was run: as §2
[6] = target: Histone-lysine N-methyltransferase, H3 lysine-79 specific (Homo sapiens) (UniProt Q8TEK3); experiment: Inhibition of DOT1L in human MDA-MB-231 cells assessed as effect on H3K36 methylation at 200 nM by Western blot analysis; type: cell-based; how it was run: as §2
[7] = target: Histone-lysine N-methyltransferase, H3 lysine-79 specific (Homo sapiens) (UniProt Q8TEK3); experiment: Inhibition of DOT1L in human MDA-MB-231 cells assessed as effect on histone H3 methylation at 200 nM by Western blot analysis; type: cell-based; how it was run: as §2
MDA-MB-231 [8] = experiment: Antimigratory activity in human MDA-MB-231 cells assessed as suppression of wound closure at 400 nM after 24 hrs by microscopic analysis; type: functional, cell-based
How it was run: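 MDA-MB-231 monolayers at 80–90% confluence scratched with a pipette tip, washed with PBS, then kept 24 h in medium with 1% FBS plus compound at various concentrations. Wounds photographed at 0 and 24 h; area measured by image analysis and expressed as wound healing (%) relative to the 0 h area. Mean ± SD (n = 3), three separate experiments.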

MDA-MB-231 [9] = experiment: Antiinvasive activity in human MDA-MB-231 cells assessed as reduction in cell invasion through matrigel-coated chamber at 400 nM after 24 hrs by diff-quik staining based microscopic analysis; type: functional
How it was run: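 MDA-MB-231 cells pretreated with compound (50–400 nM) for 24 h, harvested into serum-free medium and plated at 0.5–1 × 10⁶ cells/chamber on transwell inserts (8 μm pores) coated with type I collagen and 1:20 Matrigel/PBS; 30% FBS medium as chemoattractant below. After 24 h, invaded cells fixed, Diff-Quik stained, counted in 5 random fields at 200×; three separate experiments.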

MCF-10A = experiment: Cytotoxicity against human MCF-10A cells assessed as reduction in cell viability by SRB assay; type: cell-based; how it was run: as §1
[10] = Selectivity ratio of IC50 for human MCF-10A cells to IC50 for human A549 cells; type: toxicity; settings: MCF-10A cells versus A549 cells, read-out: Ratio IC50
[11] = Selectivity ratio of IC50 for human MCF-10A cells to IC50 for human HCT-116 cells; type: toxicity; settings: MCF-10A cells versus HCT-116 cells, read-out: Ratio IC50
[12] = Selectivity ratio of IC50 for human MCF-10A cells to IC50 for human MDA-MB-231 cells; type: toxicity; settings: MCF-10A cells versus MDA-MB-231 cells, read-out: Ratio IC50
[13] = Selectivity ratio of IC50 for human MCF-10A cells to IC50 for human SK-HEP1 cells
How it was run: (§3)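 Cytotoxicity by SRB assay: cells seeded in 96-well plates and treated with compounds; fixed, stained with 0.4% SRB in 1% acetic acid, dye dissolved in 10 mM Tris (pH 10.0), absorbance read at 515 nm. IC50 by non-linear regression, means of at least three experiments; ratio of MCF10A IC50 to cancer-line IC50.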

[14] = Selectivity ratio of IC50 for human MCF-10A cells to IC50 for human SNU-638 cells; how it was run: as §3
[15] = Toxicity in human MDA-MB-231 cells xenografted BALB/c nu mouse assessed as body weight loss at 5 mg/kg, ip administered thrice per week for 38 days measured once per week during compound dosing; type: organism-based; settings: in vivo, 912 h, time 38 day
How it was run: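 Female BALB/c-nu mice (5–6 wk) given 1 × 10⁷ luciferase-expressing MDA-MB-231 cells in 50:50 DMEM/Matrigel into the fourth fat pad; randomized after 10 days (six per group). Dosed ip in EtOH/Cremophor/saline (5:5:90) three times weekly for 38 days. Tumor L, W, H measured by caliper, volume = LWH/2; body weight weekly; tumors excised and weighed at termination.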

Structure (SMILES)	IC50 (A549)	IC50 (HCT-116)	IC50 (MDA-MB-231 [1])	IC50 (SK-HEP1)	IC50 (SNU-638)	H3K79me2 downregulation (active/not active) [2]	inhibition [3]	other results
O=C(NCC[Se][Se]CCNC(=O)/C(Cc1ccc2ccccc2c1)=N/O)/C(Cc1ccc2ccccc2c1)=N/O	0.38 µM	0.12 µM	0.19 µM	0.17 µM	0.27 µM	inactive		
COc1cc([C@@H]2c3cc4c(cc3[C@@H](O[C@@H]3O[C@@H]5CO[C@@H](C)O[C@H]5[C@H](O)[C@H]3O)[C@H]3COC(=O)[C@H]23)OCO4)cc(OC)c1O [ETOPOSIDE]		1.2 µM	8.7 µM	0.4 µM	0.2 µM			
O=C(NCC[Se][Se]CCNC(=O)/C(Cc1ccc(Cl)c(Cl)c1)=N/O)/C(Cc1ccc(Cl)c(Cl)c1)=N/O	0.28 µM	0.52 µM	0.25 µM	0.32 µM	0.18 µM	Active		
O=C(NCC[Se][Se]CCNC(=O)/C(Cc1ccc(OCc2ccccc2)cc1)=N/O)/C(Cc1ccc(OCc2ccccc2)cc1)=N/O	0.14 µM	0.1 µM	0.14 µM	0.28 µM	0.41 µM	Active	Active	
O=C(NCCSSCCNC(=O)/C(Cc1ccc(O)c(Br)c1)=N/O)/C(Cc1ccc(O)c(Br)c1)=N/O [PSAMMAPLIN A]	1.76 µM	0.61 µM	1.31 µM	1.29 µM	0.56 µM		inactive	inhibition [4]: inactive; inhibition [5]: inactive; inhibition [6]: inactive; inhibition [7]: inactive; Activity (MDA-MB-231 [8]): inactive; Activity (MDA-MB-231 [9]): inactive
O=C(NCC[Se][Se]CCNC(=O)/C(Cc1ccc(O)c(Cl)c1)=N/O)/C(Cc1ccc(O)c(Cl)c1)=N/O	0.02 µM	0.01 µM	0.17 µM	0.11 µM	0.01 µM	Active	Active	
O=C(NCC[Se][Se]CCNC(=O)/C(Cc1ccc(O)c(Br)c1)=N/O)/C(Cc1ccc(O)c(Br)c1)=N/O	0.03 µM	0.01 µM	0.16 µM	0.21 µM	0.02 µM	Active	Active	IC50 (MCF-10A): 16.1 µM; selectivity ratio [10]: > 100; selectivity ratio [11]: > 100; selectivity ratio [12]: > 100; Ratio IC50 [13]: 77; Ratio IC50 [14]: >100
O=C(NCC[Se][Se]CCNC(=O)/C(Cc1ccc(Cl)cc1)=N/O)/C(Cc1ccc(Cl)cc1)=N/O	0.25 µM	0.28 µM	0.33 µM	0.33 µM	0.22 µM	Active		
CCOc1ccc(C/C(=N\O)C(=O)NCC[Se][Se]CCNC(=O)/C(Cc2ccc(OCC)cc2)=N/O)cc1	0.05 µM	0.07 µM	0.2 µM	0.18 µM	0.03 µM	Active	Active	
O=C(NCC[Se][Se]CCNC(=O)/C(Cc1ccc(O)c(F)c1)=N/O)/C(Cc1ccc(O)c(F)c1)=N/O	0.02 µM	0.01 µM	0.19 µM	0.13 µM	0.02 µM	Active	Active	
O=C(NCC[Se][Se]CCNC(=O)/C(Cc1ccc(Br)cc1)=N/O)/C(Cc1ccc(Br)cc1)=N/O	0.31 µM	0.17 µM	0.39 µM	0.31 µM	0.15 µM	Active		
O=C(NCC[Se][Se]CCNC(=O)/C(Cc1ccc(F)cc1)=N/O)/C(Cc1ccc(F)cc1)=N/O	0.1 µM	0.11 µM	0.13 µM	0.14 µM	0.07 µM			
O=C(NCC[Se][Se]CCNC(=O)/C(Cc1ccc(F)c(F)c1)=N/O)/C(Cc1ccc(F)c(F)c1)=N/O	0.33 µM	0.18 µM	0.42 µM	0.27 µM	0.05 µM	Active		
CC(C)(C)c1ccc(C/C(=N\O)C(=O)NCC[Se][Se]CCNC(=O)/C(Cc2ccc(C(C)(C)C)cc2)=N/O)cc1	0.1 µM	0.13 µM	0.1 µM	0.19 µM	0.28 µM	Active	Active	
O=C(NCC[Se][Se]CCNC(=O)/C(Cc1ccc([N+](=O)[O-])cc1)=N/O)/C(Cc1ccc([N+](=O)[O-])cc1)=N/O	0.09 µM	0.09 µM	0.09 µM	0.17 µM	0.06 µM	Active	Active	
CC(=O)O[C@H]1C(=O)[C@@]2(C)[C@H]([C@H](OC(=O)c3ccccc3)[C@]3(O)C[C@H](OC(=O)[C@H](O)[C@@H](NC(=O)c4ccccc4)c4ccccc4)C(C)=C1C3(C)C)[C@]1(OC(C)=O)CO[C@@H]1C[C@@H]2O [PACLITAXEL]								Activity [15]: Toxic
